Measured values taken from ChEMBL document CHEMBL4130604, “Germacrane-Type Sesquiterpenoids with Antiproliferative Activities from Eupatorium chinense” (J Nat Prod, 2018).
pIC50: −log10 of the molar value.

Key:
Assay type in all cases: functional, cell-based
Ca-Ski = test: Antiproliferative activity against human CaSki cells after 48 hrs by MTT assay
In short: (§1)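 Cytotoxicity was read by MTT method on human Caski cervical, MDA-MB-231 breast, CNE2 nasopharyngeal and HepG2 hepatocellular carcinoma lines. Mitomycin C served as positive control, and medium containing 0.1% DMSO was the negative control. IC50 values are reported in μM. Other details follow an earlier protocol.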

CNE-2 = test: Antiproliferative activity against human CNE2 cells after 48 hrs by MTT assay; conditions: CNE-2, 48 h; in short: as §1
MDA-MB-231 = test: Antiproliferative activity against human MDA-MB-231 cells after 48 hrs by MTT assay; conditions: MDA-MB-231, 48 h; in short: as §1
HepG2 = test: Antiproliferative activity against human HepG2 cells after 48 hrs by MTT assay; conditions: HepG2, 48 h; in short: as §1

| Structure (SMILES) | pIC50 (MDA-MB-231) | pIC50 (HepG2) | pIC50 (Ca-Ski) | pIC50 (CNE-2) |
| --- | --- | --- | --- | --- |
| C=C1C(=O)O[C@@H]2/C=C(/COC(C)=O)[C@@H](OC(C)=O)C/C=C(\C)C[C@@H](OC(=O)/C(C)=C/CO)[C@@H]12 | < 5.00 | < 5.00 | < 5.00 | < 5.00 |
| C=C1C(=O)O[C@@H]2/C=C(/CO)[C@@H](OC(C)=O)C[C@@H](O)C(=C)C[C@@H](OC(=O)/C(=C\C)CO)[C@@H]12 | < 5.00 | < 5.00 | < 5.00 | < 5.00 |
| CO[C@@]12[C@H](COC(N)=O)C3=C(C(=O)C(C)=C(N)C3=O)N1C[C@@H]1N[C@@H]12 [MITOMYCIN] | 5.36 | < 5.00 | < 5.00 | < 5.00 |
| C=C1C(=O)O[C@@H]2/C=C(/CO)[C@@H](OC(C)=O)C/C=C(\C)C[C@@H](OC(=O)/C(C)=C/C)[C@@H]12 | < 5.00 | < 5.00 | < 5.00 | < 5.00 |
| C=C1C(=O)O[C@@H]2/C=C(/CO)[C@@H](OC(C)=O)C/C=C(\C)C[C@@H](OC(=O)/C(=C\C)CO)[C@@H]12 | < 5.00 | 5.12 | < 5.00 | < 5.00 |

Second part, led by results:

| pIC50 (MDA-MB-231) | pIC50 (HepG2) | Structure (SMILES) | pIC50 (Ca-Ski) | pIC50 (CNE-2) |
| --- | --- | --- | --- | --- |
| < 5.00 | < 5.00 | C=C1C(=O)O[C@@H]2/C=C(/C)[C@@H](OC(C)=O)[C@H](OC(C)=O)/C=C(\C)C[C@@H](OC(=O)/C(=C\C)CO)[C@@H]12 | < 5.00 | < 5.00 |
| 5.48 | 5.20 | C=C1C(=O)O[C@@H]2/C=C(/C)[C@H](OC(C)=O)C/C=C(\C)C[C@@H](OC(=O)/C(=C\C)CO)[C@@H]12 | < 5.00 | < 5.00 |
| < 5.00 | < 5.00 | C=C1C(=O)O[C@@H]2/C=C(/C)[C@@H](OC(C)=O)[C@H](O)/C=C(\C)C[C@@H](OC(=O)/C(=C\C)CO)[C@@H]12 | < 5.00 | < 5.00 |
| < 5.00 | < 5.00 | C=C1C(=O)O[C@@H]2/C=C(/C)[C@@H](OC(C)=O)C[C@@H](O)C(=C)C[C@@H](OC(=O)/C(=C\C)CO)[C@@H]12 | < 5.00 | < 5.00 |
| 6.10 | 5.44 | C=C1C(=O)O[C@@H]2/C=C(/C)[C@@H](OC(C)=O)C/C=C(\C)C[C@@H](OC(=O)/C(=C\C)CO)[C@@H]12 | < 5.00 | < 5.00 |
